Reference: ChEMBL document CHEMBL4190227, “Syntheses, toxicities and anti-inflammation of H2S-donors based on non-steroidal anti-inflammatory drugs” (Eur J Med Chem, 2017)

What was measured:
[1] = (§1) Cytotoxicity against mouse RAW264.7 cells assessed as cell viability at 10 to 100 uM treated for 24 hrs in absence of LPS by MTT assay; format: cell-based; details: RAW264.7 cells, read-out: Activity
Summary of the method: (§2)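 Macrophages in high-glucose DMEM + 10% heat-inactivated FBS, 2 mM glutamine, 37 °C, 5% CO2; exposed 24 h to 10, 50, 100 μM with or without LPS 1 μg/mL; MTT added 4 h, formazan dissolved in DMSO, A570, expressed as % of control; four independent experiments.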

Danio rerio [2] = experiment: Toxicity in AB zebrafish embryo assessed as pericardial edema at 0.5 uM measured at 96 hrs post fertilization by stereoscopic dissecting light microscopic analysis; format: organism-based; details: in vivo
Summary of the method: (§3)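 AB embryos exposed from 4 hpf through 96 hpf to compound or DMF vehicle (1:1000); malformations scored at 96 hpf under stereoscopic dissecting microscope; 100 embryos per group in three replicates; three independent experiments, mean ± SD.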

[3] = Toxicity in AB zebrafish embryo assessed as percentage of embryos alive at 5 to 10 uM measured at 120 hrs post fertilization by dissecting light microscopic analysis relative to DMF; format: organism-based, Danio rerio; details: read-out: Activity
Summary of the method: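 Wild-type AB zebrafish embryos, collected within 1 h of lights-on and washed in E3 medium, were exposed one embryo per well in 200 μL test solution, with plates sealed against evaporation. There were 100 embryos per group, split into three replicate groups. Mortality was recorded at 24–168 hpf. DMF vehicle (1:1000) served as control. Results are mean ± SD of three replicates.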

Danio rerio [4] = organism: Danio rerio; experiment: Toxicity in AB zebrafish embryo assessed as increase in embryo malformation measured at 96 hrs post fertilization by stereoscopic dissecting light microscopic analysis; format: organism-based; details: in vivo; summary of the method: as §3
[5] = (§4) Cytotoxicity against mouse RAW264.7 cells assessed as cell viability at 10 to 100 uM treated for 24 hrs post LPS induction by MTT assay; format: cell-based; details: RAW264.7 cells, read-out: Activity; summary of the method: as §2
Danio rerio [6] = organism: Danio rerio; experiment: Toxicity in AB zebrafish embryo assessed as vitelline cyst at 0.5 uM measured at 96 hrs post fertilization by stereoscopic dissecting light microscopic analysis; format: organism-based; details: in vivo; summary of the method: as §3
Danio rerio [7] = organism: Danio rerio; experiment: Toxicity in AB zebrafish embryo assessed as rate of embryo malformation at 20 uM measured at 96 hrs post fertilization by stereoscopic dissecting light microscopic analysis relative to DMF; format: organism-based; details: in vivo; summary of the method: as §3
RAW264.7 [8] = experiment: as §1; format: cell-based; details: raw264.7, 24 h, 100 µM; summary of the method: as §2
Danio rerio [9] = organism: Danio rerio; experiment: Toxicity in AB zebrafish embryo assessed as reduction in embryonic spontaneous movement frequencies per minute up to 1 uM measured at 24 hrs post fertilization by stereoscopic dissecting light microscopic analysis; format: organism-based; details: in vivo
Summary of the method: (§5)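 AB embryos exposed from 4 to 24 hpf to compound (0.5–20 μM) or DMF vehicle (1:1000); ten embryos per group chosen randomly; spontaneous movement recorded under stereoscopic dissecting microscope, frequency per min counted at 24 hpf; three independent experiments, mean ± SD.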

Danio rerio [10] = organism: Danio rerio; experiment: Toxicity in AB zebrafish embryo assessed as embryonic spontaneous movement frequencies per minute at 10 uM measured at 24 hrs post fertilization by stereoscopic dissecting light microscopic analysis (reference value: 15.9 /min); format: organism-based; details: in vivo; summary of the method: as §5
RAW264.7 [11] = experiment: Antiinflammatory activity in mouse RAW264.7 cells assessed as increase in LPS-induced IL10 levels at 100 uM incubated for 24 hrs post LPS induction by ELISA relative to control; format: functional
Summary of the method: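 LPS (1 μg/mL) for 4 h, then compound at 10, 50, 100 μM for 24 h; cells lysed in RIPA, spun 12,000×g 10 min, protein normalised by BCA to 0.1 mg/mL; target (TNF-α, HO-1, IL-10 or COX-2) quantified by sandwich ELISA kit with mouse-specific polyclonal antibodies; four independent experiments.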

RAW264.7 [12] = experiment: as §4; format: cell-based; details: raw264.7, 24 h, 100 µM; summary of the method: as §2
Danio rerio [13] = organism: Danio rerio; experiment: Toxicity in AB zebrafish embryo assessed as embryonic spontaneous movement frequencies per minute at 20 uM measured at 24 hrs post fertilization by stereoscopic dissecting light microscopic analysis (reference value: 15.9 /min); format: organism-based; details: in vivo; summary of the method: as §5
Danio rerio [14] = organism: Danio rerio; experiment: Toxicity in AB zebrafish embryo assessed as rate of embryo malformation at 0.5 to 20 uM measured at 96 hrs post fertilization by stereoscopic dissecting light microscopic analysis relative to DMF; format: organism-based; details: in vivo; summary of the method: as §3

Row | SMILES | viability at 24 h, up to 100 µM [1] [%] | Activity (Danio rerio [2]) | survival at 120 h, up to 10 µM [3] [%] | Activity (Danio rerio [4]) | viability at 24 h, up to 100 µM [5] [%] | Activity (Danio rerio [6]) | Activity (Danio rerio [7]) [%] | Activity (RAW264.7 [8]) | Activity (Danio rerio [9]) | Activity (Danio rerio [10]) [min⁻¹] | fold change (FC) (RAW264.7 [11]) | Activity (RAW264.7 [12]) | Activity (Danio rerio [13]) [min⁻¹] | Activity (Danio rerio [14]) [%]
1 | CC(C)Cc1ccc(C(C)C(=O)Oc2ccc(C(N)=S)cc2)cc1 (centres undefined) | 70 to 110 | Toxic | 60 | Dose-dependent effect | 70 to 110 | Toxic | 5 |  |  |  |  |  |  | 
2 | CC(=O)Nc1ccc(OC(=O)CCCCC2CCSS2)cc1 (centres undefined) |  |  |  |  |  |  |  | Non-Toxic | Non-Toxic | 13.5 | 3 | Non-Toxic | 12.2 | 3
